Measured values reported in ChEMBL document CHEMBL1131318, “Synthesis and evaluation of compounds that facilitate the gastrointestinal absorption of heparin” (J Med Chem, 1998).

Key:
[1] = HPLC capacity factor (k') (artificial membrane chromatography); format: ADME
Procedure, shortened: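 Immobilized artificial membrane (IAM) column; mobile phase 10 mM sodium phosphate pH 6.4 in 25% aqueous propylene glycol, 2 mL/min. Samples at 100 µg/mL in mobile phase, UV detection 220 nm, KI as void marker. k' of each compound divided by mean k' of a reference standard injected before and after each set of five compounds; reported as relative k' (log for comparisons).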

[2] = Mean peak APTT value was evaluated on rats by intracolonic instillation of a 25% aqueous propylene glycol solution of heparin (25 mg/kg) and compound (50 mg/kg).; format: functional, Rattus norvegicus

Log relative k' [1] | SMILES | Mean peak APTT [2]
0.7 | O=C(O)CCCCCCCNC(=O)C/C=C/c1ccccc1 | 73
1.43 | O=C(O)CCCCCCCNC(=O)c1ccc(Cl)cc1O | 94
0.41 | O=C(O)CCCCCCCNC(=O)c1c(F)c(F)c(F)c(F)c1F | 22
0 | O=C(O)CCCCCCCNC(=O)c1cccc(O)c1 | 23
-0.41 | O=C(O)CCCNC(=O)c1ccccc1O | 25
1.54 | O=C(O)CCCCCCCNC(=O)c1cc(Br)ccc1O | 111
-0.52 | O=C(O)CCCCCCCNC(=O)c1ccccn1 | 23
0.46 | O=C(O)CCCCCCCNC(=O)c1cccc(O)c1O | –
1.03 | Cc1ccc(O)c(C(=O)NCCCCCCCC(=O)O)c1 | 56
1.7 | O=C(O)CCCCCCCNC(=O)c1cc2ccccc2cc1O | 71
0.11 | O=C(O)CCCCCCCNC(=O)c1ccccc1F | 25
0.97 | O=C(O)CCCCCCCNC(=O)c1ccc(I)cc1 | 23
1.43 | O=C(O)CCCCCCCCCNC(=O)c1ccccc1O | 153
1.12 | O=C(O)CCCCCCCNC(=O)c1c(O)cccc1O | 42
0.24 | O=C(O)CCCCCCCNC(=O)c1ccccc1Br | 21
0.35 | O=C(O)CCCCCCCNC(=O)c1ccccc1I | 22
-0.64 | O=C(O)CCCCCCCNC(=O)c1ccccc1OC(F)(F)F | 23
2.32 | O=C(O)CCCCCCCCCCCNC(=O)c1ccccc1O | 44
0.79 | COc1cc(Cl)ccc1C(=O)NCCCCCCCC(=O)O | 75
0.65 | O=C(O)CCCCCCCNC(=O)c1ccc(Cl)cc1 | 37
0.26 | O=C(O)CCCCCNC(=O)c1ccc(Cl)cc1O | 40
0.9 | O=C(O)CCCCCCCNC(=O)c1cccs1 | 22
-0.28 | O=C(O)CCCCCCCNC(=O)C1CCCN1 (stereo not given) | 25

Log relative k' [1] | SMILES | Mean peak APTT [2]
0.12 | O=C(O)CCCCCCCNC(=O)Cc1ccccc1O | 21
0.37 | O=C(O)CCCCCCNC(=O)c1ccccc1O | 56
-0.47 | COc1ccccc1C(=O)NCCCCCC(=O)O | 27
0.33 | COc1ccccc1C(=O)NCCCCCCCC(=O)O | 26
-0.68 | O=C(O)CNC(=O)c1ccccc1O [SALICYLURIC ACID] | 28
1.05 | O=C(O)CCCCCCCNC(=O)c1cccc(I)c1 | 39
0.18 | O=C(O)CCCCCCCNC(=O)c1ccccc1Cl | 23
0.25 | O=C(O)CCCCCCCNC(=O)c1cc([N+](=O)[O-])ccc1Cl | 23
1.88 | O=C(O)CCCCCCCCCCNC(=O)c1ccccc1O | 51
0.69 | O=C(O)CCCCCCCCNC(=O)C/C=C/c1ccccc1 | 140
0.02 | Nc1ccccc1C(=O)NCCCCCCCC(=O)O | 24
2.29 | O=C(O)CCCCCCCCCCCNC(=O)C/C=C/c1ccccc1 | 41
0.09 | O=C(O)CCCCCCCNC(=O)c1ccccc1 | 21
0.23 | O=C(O)CCCCCCCNC(=O)c1c(F)cccc1Cl | 23
-0.53 | O=C(O)CCCCCCCNC(=O)c1cccnc1Cl | 30
1.04 | O=C(O)CCCCCCCCNC(=O)c1ccccc1O | 163
1.72 | O=C(O)CCCCCCCNC(=O)c1cc(I)ccc1O | 32
0.9 | O=C(O)CCCCCCCNC(=O)c1cccnc1O | 22
0.76 | O=C(O)CCCCCCCNC(=O)c1ccc(Br)cc1 | 60
-0.55 | COc1cc([N+](=O)[O-])ccc1C(=O)NCCCCCCCC(=O)O | 25
-1 | O=C(O)CCCCCCCNC(=O)c1ccccc1C(=O)O | 23
2.1 | O=C(O)CCCCCCCNC(=O)c1ccc2ccccc2c1O | 31
1.23 | Cc1cccc(C(=O)NCCCCCCCC(=O)O)c1O | 27

Log relative k' [1] | SMILES | Mean peak APTT [2]
0.45 | Cc1ccccc1C(=O)NCCCCCCCC(=O)O | 25
1.05 | Cc1ccc(C(=O)NCCCCCCCC(=O)O)c(O)c1 | 37
0.89 | COc1ccccc1/C=C/CC(=O)NCCCCCCCCC(=O)O | 56
-0.06 | O=C(O)CCCCCCCNC(=O)c1cc(O)cc(O)c1 | 20
0.44 | O=C(O)CCCCCCCNC(=O)c1ccc([N+](=O)[O-])cc1 | 33
0.81 | O=C(O)CCCCCCCNC(=O)c1cc(Cl)ccc1O | 56
-0.04 | O=C(O)CCCCCCCNC(=O)c1ccc(O)cc1 | 27
0.29 | O=C(O)CCCCCCCNC(=O)c1cccc(F)c1 | 35
1.11 | O=C(O)CCCCCCCNC(=O)c1ccc([N+](=O)[O-])cc1O | 36
0.94 | O=C(O)CCCCCCCNC(=O)c1ccc(Cl)c([N+](=O)[O-])c1 | 34
-0.63 | O=C(O)CCNC(=O)c1ccccc1O | 22
0.81 | O=C(O)CCCCCCCNC(=O)c1cc2ccccc2oc1=O | 34
0.15 | O=C(O)CCCCCCCNC(=O)C1CCCCC1 | 34
> 2.5 | O=C(O)CCCCCCCCCCNC(=O)c1ccc2ccccc2c1O | 26
0.65 | O=C(O)CCCCCCCNC(=O)c1ccc(O)cc1O | 37
-0.18 | O=C(O)CCCCNC(=O)c1ccccc1O | 26
0.36 | O=C(O)CCCCCCNC(=O)C/C=C/c1ccccc1 | 39
0.04 | O=C(O)CCCCCNC(=O)c1ccccc1O | 24
0.23 | O=C(O)CCCCCCCNC(=O)c1ccc(F)cc1 | 31
0.92 | COc1ccc(C(=O)NCCCCCCCC(=O)O)c(O)c1 | 76
0.51 | O=C(O)CCCCCCCNC(=O)c1cc(O)ccc1O | 25

SMILES | Log relative k' [1] | Mean peak APTT [2]
O=C(O)CCCCCCCNC(=O)c1ccccc1O [SALCAPROZIC ACID] | 0.68 | 125
